Active and inactive are the calls of the source. No cut-off for these calls is given here.
How the values were obtained:
[1] = molecular target: T1, Uridine phosphorylase 1 (Homo sapiens, UniProt Q16831); test: Inhibition of human recombinant UP1 expressed in Escherichia coli Rosetta (DE3) using URD and inorganic phosphate as substrate at 1 uM after 60 seconds by spectrophotometric analysis relative to control
Method in brief: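 Assay mix: 100 mM Tris pH 7.4, 100 nM recombinant hUP1, uridine 50 μM and Pi 2 mM (their Km values), inhibitor 1 μM final. Run 60 s at 37 °C under initial-rate conditions, following A280 decrease as uridine converts to uracil. Percent inhibition relative to uninhibited activity; DMSO control at up to 1% final.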
Target sequence in this assay (Q16831 whole entry, looked up): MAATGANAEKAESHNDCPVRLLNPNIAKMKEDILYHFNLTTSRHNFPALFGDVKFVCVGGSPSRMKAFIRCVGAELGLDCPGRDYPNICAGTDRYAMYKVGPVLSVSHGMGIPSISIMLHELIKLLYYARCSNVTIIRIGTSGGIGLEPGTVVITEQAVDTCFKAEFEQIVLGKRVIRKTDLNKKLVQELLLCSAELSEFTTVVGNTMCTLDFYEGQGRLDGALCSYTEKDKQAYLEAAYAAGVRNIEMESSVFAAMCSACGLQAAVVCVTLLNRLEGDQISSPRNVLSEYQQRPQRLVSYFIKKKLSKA

[2] = molecular target: T1, Uridine phosphorylase 1; test: Uncompetitive inhibition of human recombinant UP1 expressed in Escherichia coli Rosetta (DE3) using inorganic phosphate as substrate by Lineweaver-Burk plot analysis
Method in brief: (§1)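 Pi varied 0.1–12 mM with uridine fixed at 50 μM. Four inhibitor levels (0.1–5 μM), 100 nM enzyme, 100 mM Tris pH 7.4, 37 °C. Initial rates read as decreasing A280. Kis from slopes and Kii from intercepts of Lineweaver–Burk plots; inhibition mode from line patterns. Duplicates.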
Target sequence in this assay (Q16831 whole entry, looked up): as above

[3] = molecular target: T1, Uridine phosphorylase 1; test: Time dependent inhibition of human recombinant UP1 expressed in Escherichia coli Rosetta (DE3) using URD and inorganic phosphate as substrate at 1 uM by spectrophotometric analysis
Method in brief: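 Enzyme (100 nM) preincubated with 1 μM inhibitor (final), then added to the standard reaction mix (Tris pH 7.4, 50 μM uridine, 2 mM Pi, 37 °C) at times up to 30 min. Change in initial velocity followed by A280 and percent inhibition calculated.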
Target sequence in this assay (Q16831 whole entry, looked up): as above

[4] = molecular target: T1, Uridine phosphorylase 1; test: Competitive inhibition of human recombinant UP1 expressed in Escherichia coli Rosetta (DE3) using URD as substrate by Lineweaver-Burk plot analysis
Method in brief: (§2)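 Uridine varied 20–600 μM with Pi fixed at 2 mM. Four inhibitor levels from 0.1 to 5 μM, 100 nM hUP1, 100 mM Tris pH 7.4, 37 °C. Uracil formation followed as the fall in A280 under initial-rate conditions. Kis from slopes and Kii from intercepts of Lineweaver–Burk plots; mode taken from line patterns. Duplicate measurements.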
Target sequence in this assay (Q16831 whole entry, looked up): as above

[5] = molecular target: T2, Thymidine phosphorylase (Homo sapiens, UniProt P19971); test: Inhibition of human thymidine phosphorylase
T2 sequence (P19971 whole entry): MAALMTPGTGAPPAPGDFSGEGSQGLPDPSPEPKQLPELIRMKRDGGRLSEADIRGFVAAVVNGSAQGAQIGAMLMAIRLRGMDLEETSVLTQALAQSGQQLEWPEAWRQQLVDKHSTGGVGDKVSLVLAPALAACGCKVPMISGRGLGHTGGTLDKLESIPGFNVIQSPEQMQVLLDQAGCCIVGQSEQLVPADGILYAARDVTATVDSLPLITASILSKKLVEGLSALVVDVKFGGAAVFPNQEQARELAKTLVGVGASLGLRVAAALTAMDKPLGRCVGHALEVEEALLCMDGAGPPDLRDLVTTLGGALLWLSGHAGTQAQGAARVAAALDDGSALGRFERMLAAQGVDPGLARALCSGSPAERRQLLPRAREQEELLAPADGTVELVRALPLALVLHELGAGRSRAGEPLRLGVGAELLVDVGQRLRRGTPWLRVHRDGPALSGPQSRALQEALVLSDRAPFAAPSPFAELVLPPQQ

[6] = molecular target: T1, Uridine phosphorylase 1; test: Binding affinity to human recombinant UP1-R1P binary complex expressed in Escherichia coli Rosetta (DE3) at 50 uM R1P by isothermal titration calorimetric analysis
Method in brief: (§3)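 ITC at 310.15 K (37 °C): 56 μM hUP1 in 50 mM Tris HCl pH 7.4, alone or as binary complex with 10 mM Pi or R1P (50–200 μM, final). One 0.5 μL injection (discarded), then 26 injections of 1.5 μL ligand. Dilution heats subtracted. Fit to one-set-of-sites model for ΔH°, Keq and n; ΔG° and ΔS° calculated.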
Target sequence in this assay (Q16831 whole entry): as the sequence (Q16831 whole entry, looked up) above

[7] = molecular target: T1, Uridine phosphorylase 1; test: Non-competitive inhibition of human recombinant UP1 expressed in Escherichia coli Rosetta (DE3) using inorganic phosphate as substrate assessed as equilibrium dissociation constant for enzyme-substrate-inhibitor complex by Lineweaver-Burk plot analysis; method in brief: as §1
Target sequence in this assay (Q16831 whole entry, looked up): as the sequence (Q16831 whole entry, looked up) above

[8] = molecular target: T1, Uridine phosphorylase 1; test: Non-competitive inhibition of human recombinant UP1 expressed in Escherichia coli Rosetta (DE3) using inorganic phosphate as substrate assessed as equilibrium dissociation constant for enzyme-inhibitor complex by Lineweaver-Burk plot analysis; method in brief: as §1
Target sequence in this assay (Q16831 whole entry, looked up): as the sequence (Q16831 whole entry, looked up) above

[9] = molecular target: T1, Uridine phosphorylase 1; test: Non-competitive inhibition of human recombinant UP1 expressed in Escherichia coli Rosetta (DE3) using URD as substrate assessed as equilibrium dissociation constant for enzyme-substrate-inhibitor complex by Lineweaver-Burk plot analysis; method in brief: as §2
[10] = molecular target: T1, Uridine phosphorylase 1; test: Non-competitive inhibition of human recombinant UP1 expressed in Escherichia coli Rosetta (DE3) using URD as substrate assessed as equilibrium dissociation constant for enzyme-inhibitor complex by Lineweaver-Burk plot analysis; method in brief: as §2
[11] = test system: HaCaT; test: Effect on 5-FU-induced cytotoxicity against human HaCaT cells at 30 uM after 72 hrs by MTT assay; format: cell-based
Method in brief: (§4)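 5-FU concentration–response over 72 h (HaCat 0.25–20 μM; HT-29 0.25–50 μM; SW-620 0.5–150 μM), with or without 30 μM inhibitor. Seeding and adhesion as for the viability assay. MTT read-out at 495 nm; 5-FU IC50 from semilog curves by nonlinear regression. Three independent experiments in quadruplicate; one-way ANOVA with Bonferroni test.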

[12] = Inhibition of mouse UPase by Dixon plot analysis
[13] = test system: HT-29; test: Potentiation of 5-FU-induced cytotoxicity against human HT-29 cells assessed as reduction in compound IC50 at 30 uM after 72 hrs by MTT assay relative to control; format: functional; method in brief: as §4
[14] = molecular target: T1, Uridine phosphorylase 1; test: Binding affinity to human recombinant UP1 expressed in Escherichia coli Rosetta (DE3) by isothermal titration calorimetric analysis; method in brief: as §3
Target sequence in this assay (Q16831 whole entry): as the sequence (Q16831 whole entry, looked up) above

[15] = molecular target: T1, Uridine phosphorylase 1; test: Induction of uridine phosphorylase-mediated drug metabolism in human liver
[16] = Half life in mouse plasma; format: ADME, cell-free
[17] = test system: HT-29; test: Cytotoxicity against human HT-29 cells at 1 to 100 uM after 72 hrs by MTT assay; format: functional, cell-based
Method in brief: (§5)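 Cells seeded at 7 × 10³ per well, allowed to adhere 48 h (HaCat) or 24 h (HT-29, SW-620). Exposed 72 h to 1–100 μM compound, 37 °C, 5% CO2. MTT 10% (v/v) for 3 h; formazan dissolved in DMSO and read at 495 nm. Viability relative to untreated cells; controls of medium and 1% DMSO. Mean ± SEM of three experiments in quadruplicate.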

[18] = test system: SW-620; test: Potentiation of 5-FU-induced cytotoxicity against human SW620 cells assessed as reduction in compound IC50 at 30 uM after 72 hrs by MTT assay relative to control; format: functional; method in brief: as §4
[19] = test system: HT-29; test: Protection against 5-FU-induced cytotoxicity against human HT-29 cells assessed as increase in compound IC50 at 30 uM after 72 hrs by MTT assay relative to control
[20] = test system: HaCaT; test: Cytotoxicity against human HaCaT cells at 1 to 100 uM after 72 hrs by MTT assay; format: cell-based; method in brief: as §5
[21] = test system: SW-620; test: Cytotoxicity against human SW620 cells at 1 to 100 uM after 72 hrs by MTT assay; format: functional, cell-based; method in brief: as §5

Which inhibition [1] does the source give for `CCCc1cc(O)[nH]c(=O)c1C#N` here?
Its inhibition is 16%.

Which inhibition [1] does the source give for `Cc1cc(O)[nH]c(=O)c1` here?
The inhibition was 16%.

With `Cc1cc(O)[nH]c(=O)c1C` as the molecule, how does the inhibition [1] read?
The inhibition was 9.5%.

What does the source list for `Cc1c(CNCC(O)CO)c(O)[nH]c(=O)c1C#N` (stereo not given)?
Kii [2]: 182 nM; inhibition [3]: inactive; Kis [4]: 109 nM; inhibition [1]: 78%; IC50 [5]: > 100 µM

Which inhibition [1] does the source give for `CC(C)c1cc(O)[nH]c(=O)c1C#N` here?
Its inhibition is 31%.

With `N#Cc1c(Cc2ccccc2)cc(O)[nH]c1=O` as the molecule, how does the inhibition [1] read?
Its inhibition is 2%.

For `O=c1cccc(O)[nH]1`, which inhibition [1] is on record?
The inhibition was 38%.

For `Cc1c(CN(C)C)c(O)[nH]c(=O)c1C#N`, which Kii [2] is on record?
Its Kii is 107 nM.

What about the inhibition [3] of the same molecule?
Its inhibition is “inactive”.

And the Kis [4]?
Its Kis is 99 nM.

What about the inhibition [1] of the same molecule?
The inhibition was 81%.

What about the IC50 [5] of the same molecule?
The IC50 was over 100 µM.

Which inhibition [1] does the source give for `N#Cc1c(-c2ccccc2)cc(O)[nH]c1=O` here?
Its inhibition is 42%.

With `Cc1c(CNC(CO)CO)c(O)[nH]c(=O)c1C#N` as the molecule, how does the Kii [2] read?
Its Kii is 98 nM.

And the inhibition [3]?
Its inhibition is “inactive”.

What about the Kd [6] of the same molecule?
Its Kd is 7 µM.

What about the Kis [4] of the same molecule?
The Kis was 94 nM.

And the inhibition [1]?
Its inhibition is 82%.

And the IC50 [5]?
The IC50 was over 100 µM.

With `CCc1cc(O)[nH]c(=O)c1C#N` as the molecule, how does the inhibition [1] read?
The inhibition was 25%.

With `Cc1ccc(O)[nH]c1=O` as the molecule, how does the inhibition [1] read?
Its inhibition is 12%.

With `Cc1c(Cc2ccccc2)c(O)[nH]c(=O)c1C#N` as the molecule, how does the inhibition [1] read?
The inhibition was 43%.

With `N#Cc1ccc(O)[nH]c1=O` as the molecule, how does the Kii [7] read?
The Kii was 666 nM.

And the inhibition [3]?
The inhibition was “inactive”.

And the Kis [8]?
Its Kis is 565 nM.

What about the inhibition [1] of the same molecule?
The inhibition was 67%.

What about the Kii [9] of the same molecule?
Its Kii is 2550 nM.

And the IC50 [5]?
Its IC50 is over 100 µM.

And the Kis [10]?
The Kis was 2610 nM.

With `O=c1[nH]c(=O)n(COCCO)cc1Cc1ccccc1` as the molecule, how does the Activity [11] read?
Its Activity is “Non-toxic”.

What about the Kii [7] of the same molecule?
The Kii was 317 nM.

And the Ki [12]?
Its Ki is 0.1 µM.

What about the Kis [8] of the same molecule?
The Kis was 547 nM.

What about the Kis [4] of the same molecule?
The Kis was 130 nM.

And the Activity [13]?
Its Activity is “inactive”.

What about the Kd [14] of the same molecule?
Its Kd is 1.2 µM.

For `O=c1[nH]cc(CNCCO)c(=O)[nH]1`, which inhibition [1] is on record?
The inhibition was 2%.

With `CCN(CC)Cc1c(O)[nH]c(=O)c(C#N)c1C` as the molecule, how does the inhibition [1] read?
Its inhibition is 25%.

Which inhibition [1] does the source give for `Cc1c(CN2CCOCC2)c(O)[nH]c(=O)c1C#N` here?
The inhibition was 51%.

For `Cc1c(-c2ccccc2)c(O)[nH]c(=O)c1C#N`, which inhibition [1] is on record?
The inhibition was 12%.

Which metabolised [15] does the source give for `O=c1ccn([C@@H]2O[C@H](CO)[C@@H](O)[C@H]2O)c(=O)[nH]1` [URIDINE] here?
The metabolised was over 80%.

And the half-life [16]?
The half-life was 2 min.

With `Cc1c(CNCCO)c(O)[nH]c(=O)c1C#N` as the molecule, how does the Kii [2] read?
The Kii was 127 nM.

And the Activity [17]?
Its Activity is “inactive”.

What about the Activity [11] of the same molecule?
Its Activity is “Non-toxic”.

What about the “fold change (FC)” value [18] of the same molecule?
The value was 6.

What about the inhibition [3] of the same molecule?
The inhibition was “inactive”.

And the Kis [4]?
The Kis was 68 nM.

And the inhibition [1]?
The inhibition was 80%.

And the IC50 [5]?
The IC50 was over 100 µM.

What about the “fold change (FC)” value [19] of the same molecule?
The value was 9.

What about the Activity [20] of the same molecule?
The Activity was “Non-toxic”.

And the Activity [21]?
The Activity was “inactive”.

For `Cc1c(CN2CCCCC2)c(O)[nH]c(=O)c1C#N`, which inhibition [1] is on record?
Its inhibition is 49%.

What does the source list for `Cc1cc(O)[nH]c(=O)c1C#N`?
Kii [2]: 332 nM; Activity [17]: inactive; Activity [11]: Non-toxic; fold change (FC) [18]: 12; inhibition [3]: inactive; inhibition [1]: 70%; Kii [9]: 635 nM; IC50 [5]: > 100 µM; Activity [13]: inactive; Activity [20]: Non-toxic; Activity [21]: inactive; Kis [10]: 375 nM

— ChEMBL document CHEMBL3085774, “Design of novel potent inhibitors of human uridine phosphorylase-1: synthesis, inhibition studies, thermodynamics, and in vitro influence on 5-fluorouracil cytotoxicity” (J Med Chem, 2013)
